Data taken from ChEMBL document CHEMBL1649438, “Activities of ceftobiprole and other cephalosporins against extracellular and intracellular (THP-1 macrophages and keratinocytes) forms of methicillin-susceptible and methicillin-resistant Staphylococcus aureus” (Antimicrob Agents Chemother, 2009).
Converted amounts (≈) assume the structure as drawn.

Tests used:
Staphylococcus aureus [1] = experiment: Antimicrobial activity against methicillin-resistant Staphylococcus aureus ATCC 33591 infected in human keratinocytes assessed as bacterial count per mg of cell protein at low extracellular compound concentration after 24 hrs; assay type: functional
How it was run: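 Primary human skin keratinocytes were grown in defined keratinocyte serum-free medium, infected with a postphagocytosis inoculum of 1.5 × 10⁶ to 3.0 × 10⁶ CFU/mg cell protein, then exposed 24 h to increasing extracellular antibiotic concentrations. Change in log10 CFU/mg protein from the inoculum was fitted to a Hill equation with slope 1. E0 and Emax were extrapolated to infinitely low and high concentrations, in total drug mg/liter.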

Staphylococcus aureus [2] = experiment: Ratio of MIC for hospital-acquired methicillin-resistant Staphylococcus aureus ATCC 33591 by microdilution method at pH 7.4 to ratio of MIC for hospital-acquired methicillin-resistant Staphylococcus aureus ATCC 33591 by microdilution method at pH 5.5; assay type: functional
How it was run: (§1)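 MICs were determined by broth microdilution at pH 7.4 and pH 5.5. Broth was adjusted before inoculation, and pH was confirmed maintained (±0.1 unit) at the end.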

Staphylococcus aureus [3] = experiment: Antimicrobial activity against methicillin-susceptible Staphylococcus aureus ATCC 25923 infected in human keratinocytes assessed as bacterial count per mg of cell protein at high extracellular compound concentration after 24 hrs; assay type: functional
How it was run: (§2)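 Primary human skin keratinocytes were grown in defined keratinocyte serum-free medium and infected with S. aureus to 1.5 × 10^6 to 3.0 × 10^6 CFU/mg cell protein. Cells were exposed 24 h to increasing extracellular concentrations. Response was the log10 CFU change from the postphagocytosis inoculum, fitted by a Hill equation with slope 1. Cs is the concentration giving CFU equal to the original inoculum, found by graphical interpolation.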

Staphylococcus aureus [4] = experiment: Bacteriostatic activity against methicillin-susceptible Staphylococcus aureus ATCC 25923 infected in human keratinocytes assessed as change in bacterial count after 24 hrs; assay type: functional; how it was run: as §2
Staphylococcus aureus [5] = experiment: Antimicrobial activity against methicillin-susceptible Staphylococcus aureus ATCC 25923 infected in human keratinocytes assessed as bacterial count per mg of cell protein at low extracellular compound concentration after 24 hrs; assay type: functional; how it was run: as §2
Staphylococcus aureus [6] = experiment: Bacteriostatic activity against methicillin-resistant Staphylococcus aureus ATCC 33591 infected in human keratinocytes assessed as change in bacterial count after 24 hrs; assay type: functional
How it was run: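 Primary human skin keratinocytes were grown in defined keratinocyte serum-free medium, infected, then incubated 24 h with increasing extracellular drug concentrations. Response was the change in log10 CFU/mg cell protein versus the post-phagocytosis inoculum, fitted to a Hill equation with slope factor 1. Static concentration (mg/liter, total drug) was taken by graphical interpolation where CFU equalled the original inoculum.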

Staphylococcus aureus [7] = experiment: Ratio of MIC for beta-lactamase-negative methicillin-susceptible Staphylococcus aureus ATCC 25923 by microdilution method at pH 7.4 to ratio of MIC for beta-lactamase-negative methicillin-susceptible Staphylococcus aureus ATCC 25923 by microdilution method at pH 5.5; assay type: functional
How it was run: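 MICs were measured by broth microdilution, with the broth adjusted to pH 7.4 or pH 5.5 before inoculation. pH was confirmed at the end of the assay to within ±0.1 unit. The value is the fold decrease in MIC between pH 7.4 and pH 5.5.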

Staphylococcus aureus [8] = experiment: Antimicrobial activity against methicillin-susceptible Staphylococcus aureus ATCC 25923 infected in human keratinocytes assessed as change in bacterial count after 24 hrs; assay type: functional, organism-based; conditions: ATCC 25923, 24 h; how it was run: as §2
Staphylococcus aureus [9] = experiment: Ratio of MIC for hospital-acquired methicillin-resistant Staphylococcus aureus ATCC 33591 by microdilution method at pH 5.5 to MIC for beta-lactamase-negative methicillin-susceptible Staphylococcus aureus ATCC 25923 by microdilution method at pH 5.5; assay type: functional; how it was run: as §1
Staphylococcus aureus [10] = experiment: Antimicrobial activity against hospital-acquired vancomycin-intermediate Staphylococcus aureus NRS126 obtained from bloodstream infection of patient by microdilution method at pH 5.5
Staphylococcus aureus [11] = experiment: microbe, parasite or virus in culture; conditions: ATCC 11632
Staphylococcus aureus [12] = experiment: Antimicrobial activity against hospital-acquired methicillin-resistant Staphylococcus aureus N4112910 obtained from nasal swap of patient by microdilution method at pH 5.5
Staphylococcus aureus [13] = experiment: microbe, parasite or virus in culture; conditions: ATCC 25923

Compound | log10cfu (Staphylococcus aureus [1]) | fold change (FC) (Staphylococcus aureus [2]) | log10cfu (Staphylococcus aureus [3]) | Activity (Staphylococcus aureus [4]) | log10cfu (Staphylococcus aureus [5]) | Activity (Staphylococcus aureus [6]) | fold change (FC) (Staphylococcus aureus [7]) | EC50 (Staphylococcus aureus [8]) | fold change (FC) (Staphylococcus aureus [9]) | MIC (Staphylococcus aureus [10]) | MIC (Staphylococcus aureus [11]) | MIC (Staphylococcus aureus [12]) | MIC (Staphylococcus aureus [13])
CO/N=C(\C(=O)N[C@@H]1C(=O)N2C(C(=O)O)=C(COC(N)=O)CS[C@H]12)c1ccco1 [CEFUROXIME] | 2.75 | 128 | -0.42 | 0.26 mg/L | 3.23 | 200 mg/L | 16 | 0.27 µg/mL (≈ 0.636 µM) | 4 | – | – | – | –
CN[C@H](CC(C)C)C(=O)N[C@H]1C(=O)N[C@@H](CC(N)=O)C(=O)N[C@H]2C(=O)N[C@H]3C(=O)N[C@H](C(=O)N[C@H](C(=O)O)c4cc(O)cc(O)c4-c4cc3ccc4O)[C@H](O)c3ccc(c(Cl)c3)Oc3cc2cc(c3O[C@@H]2O[C@H](CO)[C@@H](O)[C@H](O)[C@H]2O[C@H]2C[C@](C)(N)[C@H](O)[C@H](C)O2)Oc2ccc(cc2Cl)[C@H]1O [VANCOMYCIN] | – | – | – | – | – | – | – | – | – | 0.25 µg/mL (≈ 0.173 µM) | 0.25 µg/mL (≈ 0.173 µM) | 0.25 µg/mL (≈ 0.173 µM) | 0.25 µg/mL (≈ 0.173 µM)
CO/N=C(\C(=O)N[C@@H]1C(=O)N2C(C(=O)O)=C(CSc3nc(=O)c(O)nn3C)CS[C@H]12)c1csc(N)n1 [CEFTRIAXONE] | 2.09 | 512 | -0.3 | 14.8 mg/L | 2.44 | >200 mg/L | 16 | 1.83 µg/mL (≈ 3.3 µM) | 4 | – | – | – | –
CC1=C(C(=O)O)N2C(=O)[C@@H](NC(=O)[C@H](N)c3ccccc3)[C@H]2SC1 [CEPHALEXIN ANHYDROUS] | 2.42 | 16 | 0.035 | 200 mg/L | 3.09 | – | 2 | 0.27 µg/mL (≈ 0.777 µM) | 16 | – | – | – | –
CO[C@@]1(NC(=O)Cc2cccs2)C(=O)N2C(C(=O)O)=C(COC(N)=O)CS[C@@H]21 [CEFOXITIN] | 2.36 | 512 | -0.91 | 1.84 mg/L | 3.06 | >200 mg/L | 4 | 0.55 µg/mL (≈ 1.29 µM) | – | – | – | – | –
